CCR6 antag – CCR6 (human) receptor antagonism; CHO-K1 CCR6 PathHunter beta-arrestin, luminescence, CCL20-stimulated; inhibition, % at 20 µM; 340,000 tested, 0.49% active; AID 493098;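 active means compounds whose inhibition of the agonist-driven luminescence signal at 20 µM reaches about 50%, limit read from the data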;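 further: cells stimulated with CCL20 at 14 nM final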
APJ agonist – APJ receptor agonism. P35414. AID 2520. activation, % at 20 µM. CHO-K1 APJ PathHunter beta-arrestin, luminescence; 0% DMSO wells, 100% apelin. 330,000 tested, 0.11% active;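 active means activation more than six SD over the plate average, tested at 20 µM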
Target sequence (P35414 whole entry, looked up): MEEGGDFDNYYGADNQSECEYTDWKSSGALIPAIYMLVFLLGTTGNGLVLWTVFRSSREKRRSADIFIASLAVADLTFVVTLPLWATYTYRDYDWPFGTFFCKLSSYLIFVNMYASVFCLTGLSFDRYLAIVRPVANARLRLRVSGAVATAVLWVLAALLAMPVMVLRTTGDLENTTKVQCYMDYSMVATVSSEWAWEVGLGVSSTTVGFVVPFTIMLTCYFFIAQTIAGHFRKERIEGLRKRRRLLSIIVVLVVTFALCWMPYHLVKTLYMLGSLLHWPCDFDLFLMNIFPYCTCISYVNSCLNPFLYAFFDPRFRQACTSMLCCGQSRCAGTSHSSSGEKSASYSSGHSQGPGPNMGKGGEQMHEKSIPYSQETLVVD
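Test system: CHO-K1 APJ beta-arrestin complementation cell line. Amount: cell density 1000 per well. Controls: DMSO negative, 10 nM Apelin-13 positive. Signal: luminescent beta-gal fragment complementation, chemiluminescent substrate. Read-out basis: agonist-driven arrestin binding to APJ. Timing: compound stimulation 90 min at 25 °C, detection 60 min.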
EBI2 block – blocks human EBI2 receptor beta-arrestin signaling. 360,000 tested, 0.81% active. EBI2 beta-arrestin recruitment, luminescence, 7a,25-OHC stimulated. P32249. inhibition, % at 5 µM; in the data active means inhibition above about 38%;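 further: enzyme fragment complementation signal reports receptor beta-arrestin coupling in cells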
CXCR6 inh – CXCR6 (human) receptor inhibition; O00574; CHO-K1 PathHunter CXCR6 beta-arrestin, luminescence; inhibition, % at 20 µM; 360,000 tested, 0.36% active; in the data active means inhibition above about 34%, passing the limit was not always enough;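 further: antagonist mode with CXCL16 agonist at 10 nM final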
H9c2 TAG inh – inhibitors of triacylglycerol accumulation; H9c2 cells, Nile Red lipid (TAG) fluorescence; cells loaded with 200 µM oleic acid; inhibition, % at 12.5 µM; AID 651582; 230,000 tested, 0.66% active;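 active means pattern-corrected inhibition of lipid staining of at least 50% with the nuclear-stain viability signal not falling by more than 50%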
APJ antagonist – blocks the human apelin receptor APJ. 330,000 tested, 0.32% active. AID 2521. CHO-K1 APJ beta-arrestin complementation, luminescence. P35414. inhibition, % at 20 µM;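 active means inhibition above about 40% at 20 µM, limit read from the data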;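 further: cells challenged with 10 nM apelin-13 agonist together with compound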
EBI2 conf – confirmation of human EBI2 receptor antagonists; inhibition, % at 5 µM; EBI2 beta-arrestin luminescence, 7a,25-OHC antagonism; 2,400 tested, 29% active; shares compounds with EBI2 block; AID 651997;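 active means inhibition of at least 50%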
EBI2 agonist – EBI2 agonism counter-screen | shares compounds with EBI2 block | EBI2-expressing cells, agonist mode, luminescence, 60 min; 0% vehicle, 100% 7α,25-dihydroxycholesterol control | 2,400 tested, under 10 active | activation, % at 5 µM;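 active means activation of at least 50%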
bGal cs – beta-galactosidase inhibition counter-screen; shares compounds with EBI2 block; purified beta-galactosidase, luminescent Galacton Star, 15 min; inhibition, % at 5 µM; 2,400 tested, 1% active;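 active means replicate-average signal at least 3 plate SD below neutral wells, shown as high inhibition, flagging enzyme-inhibiting false positives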;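 further: higher means stronger loss of beta-gal luminescence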
Of the large screens only hits and unclear results are named; the others gave an inactive call (follow-up assays come after a bar, where shown). Only some compounds are listed: those with a hit (about 1.9% of all), similar ones and a draw of the others.

Cc1ccc(NC(=O)Cn2ccnc2)cc1C	none (no result: H9c2 TAG inh)
C[C@@]12C(=O)Nc3ccc(Br)cc3C(=O)N1[C@H]1c3ccccc3OC[C@@H]1[C@@H]2c1ccccc1	none
CC1(Cc2ccc(S(C)(=O)=O)cc2)C(=O)Nc2ccc(Cl)cc21 (centres undefined)	none (no result: CCR6 antag, APJ agonist, APJ antagonist)
CN(C)c1cccc(C(=O)NCCCSc2ccccc2)c1	none
COc1ccc(-c2cn(Cc3ccc(C(=O)NCc4ccc(C)cc4)cc3)c(C(C)N)n2)cc1 (centres undefined)	EBI2 block 54 | EBI2 conf inactive | EBI2 agonist inactive | bGal cs inactive
CCN(C[C@H]1N[C@@](CC)(C(=O)OC)[C@H]2C(=O)N(Cc3ccccc3)C(=O)[C@@H]12)C(=O)NC(C)C	none
O=C(NCC(c1ccccc1Cl)N1CCCC1)C1CCN(C(=O)Nc2ccccc2)CC1 (centres undefined)	EBI2 block 53 | EBI2 conf inactive | EBI2 agonist inactive | bGal cs inactive
Cc1nn(-c2ccccc2)c(Cl)c1/C=N/NC(N)=O	none
CCOc1ccc(NC(=O)Nc2cc(-c3ccccc3)sc2C(=O)OC)cc1	EBI2 block 46 (no result: H9c2 TAG inh) | EBI2 conf inactive | EBI2 agonist inactive | bGal cs inactive
O=C(N/N=C/c1ccccc1)c1n[nH]c2c1CCCC2	none
Cc1ccc(S(=O)(=O)N2CCN(C(=O)CCCOc3ccc(Cl)cc3C)CC2)cc1	EBI2 block 79 | EBI2 conf inactive | EBI2 agonist inactive | bGal cs inactive
COc1ccc(C2=CC(=O)CC(c3ccc(OC)cc3)C2)cc1 (centres undefined)	EBI2 block 51 | EBI2 conf inactive | EBI2 agonist inactive | bGal cs inactive
COc1ccc(/C=N/NC(=S)NCCc2ccccc2)cc1	none (no result: H9c2 TAG inh)
CN(NC(=S)Nc1ccc(OC(F)F)cc1)C(=S)Nc1ccc(OC(F)F)cc1	EBI2 block 43 | EBI2 conf inactive | EBI2 agonist inactive | bGal cs inactive
O=C(c1ccc(Cl)cc1)N1CCC(O)(CSc2ccc(Cl)cc2)CC1	EBI2 block 68.8 | EBI2 conf 56.5 | EBI2 agonist inactive | bGal cs inactive
CC(C)(C)c1nnc(N/N=C/c2ccccc2)n(N)c1=O	EBI2 block 77 (no result: H9c2 TAG inh) | EBI2 conf inactive | EBI2 agonist inactive | bGal cs inactive
COc1ccc(-n2c(SCC(=O)NNC(=O)c3ccc(C)cc3)nnc2-c2ccncc2)cc1	EBI2 block 54.7 (no result: H9c2 TAG inh) | EBI2 conf inactive | EBI2 agonist inactive | bGal cs inactive
O=C(CN1C(=O)C2CC=CCC2C1=O)Nc1ccc(F)cc1F (centres undefined)	none
COc1ccc2c(CN(Cc3ccccc3)Cc3ccccc3)cc(=O)oc2c1	EBI2 block 52 (no result: CCR6 antag, APJ agonist, H9c2 TAG inh, APJ antagonist) | EBI2 conf inactive | EBI2 agonist inactive | bGal cs inactive
N#Cc1c(Nc2ccccc2)sc(C(=O)c2ccc(F)cc2)c1N	none (no result: H9c2 TAG inh)
Cc1c(C(=O)N2CCN(C(=O)c3ccccc3)CC2)oc2ccc(F)cc12	EBI2 block 51.1 | EBI2 conf inactive | EBI2 agonist inactive | bGal cs inactive
O=C(CSc1ccc([N+](=O)[O-])cc1)Nc1ccccc1N1CCOCC1	none
CCOc1cc(/C=C2/SC(=Nc3ccccc3)N(Cc3cccnc3)C2=O)ccc1OCC#N	EBI2 block 48 (no result: H9c2 TAG inh) | EBI2 conf inactive | EBI2 agonist inactive | bGal cs inactive
COc1ccccc1NS(=O)(=O)c1cccc(NS(=O)(=O)c2cc(C(=O)O)ccc2Cl)c1	none (no result: CCR6 antag, APJ agonist, APJ antagonist)
O=C(C1=NOC2(C1)C(=O)Nc1ccccc12)N1CCCCC1 (centres undefined)	none (no result: CCR6 antag, APJ agonist, H9c2 TAG inh, APJ antagonist)
